From PubChem
An excerpt weighted towards active compounds, which were near 1.5% of everything screened.
697 NFkB inh = inhibitors of the PMA/ionomycin-induced NF-kB reporter in 697 B cells | hit rate 0.33% among 330,000 | 697 B-cell NF-kB luciferase reporter, 16 h | AID 435022 | inhibition, % at 4 µM; in the data active means inhibition above about 35%
JMJD2C inh = human JMJD2C demethylase inhibition | inhibition, % at 2.35 µM | hit rate 0.069% among 330,000 | Q9H3R0 | GST-JMJD2C(1-420) H3K9me3 demethylation, DELFIA europium;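 active means more than half of a compound's replicate wells show inhibition beyond 50%, single wells judged on their own value; inconclusive means some, but no more than half, of replicates pass 50% inhibition; inactive means no replicate passes 50% inhibition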;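 further: signal counts dimethyl H3K9 product captured on neutravidin plate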
NR2E3 ag-1 = human photoreceptor-specific nuclear receptor agonism; Q9Y5X4; CHO-S Gal4-NCOR/VP16-NR2E3 two-hybrid, luciferase; inhibition of corepressor binding, % at 3.98 µM; hit rate 0.35% among 360,000; AID 602229;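 active means inhibition above the mean of all tested compounds plus 3 SD, cut at about 70% in these data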;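 further: higher means lower luciferase signal from less NR2E3 corepressor binding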
Target sequence (Q9Y5X4 whole entry, looked up, the tested form may be a part): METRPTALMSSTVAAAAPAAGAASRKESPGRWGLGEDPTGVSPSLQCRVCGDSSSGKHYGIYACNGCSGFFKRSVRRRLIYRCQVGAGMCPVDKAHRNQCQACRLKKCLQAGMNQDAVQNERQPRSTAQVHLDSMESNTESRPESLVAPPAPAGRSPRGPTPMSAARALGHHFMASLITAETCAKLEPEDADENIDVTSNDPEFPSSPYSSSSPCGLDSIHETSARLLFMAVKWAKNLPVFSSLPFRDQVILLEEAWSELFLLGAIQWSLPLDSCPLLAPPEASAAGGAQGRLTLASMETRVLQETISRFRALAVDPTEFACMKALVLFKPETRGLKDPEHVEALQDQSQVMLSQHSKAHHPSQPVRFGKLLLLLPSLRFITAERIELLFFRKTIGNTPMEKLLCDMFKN
NR2E3 ag-2 = NR2E3 (human) agonism. Q9Y5X4. GST-NR2E3/biotin-RetCOR TR-FRET, 1536-well. inhibition of corepressor binding, % at 4.78 µM. hit rate 0.12% among 320,000;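 active means percent inhibition above the cutoff of mean plus 3 SD of all tested compounds, set per screening campaign, cut at about 20% in these data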
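System: GST-tagged NR2E3 plus biotinylated RetCOR corepressor; Buffer or medium: pH 7.5 Tris-based buffer; Probe or stimulus: RetCOR corepressor, biotinylated, 7 nM; Doses: compound at 4.8 µM, single dose; Schedule: 5 h incubation at 4 °C; Technique: time-resolved FRET; Evaluation: percent inhibition of TR-FRET ratio; Replication: one well per compound, singlicate testing.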
Jurkat NFkB inh = lowers PMA/ionomycin-induced NF-kB signal in Jurkat cells | PMA/ionomycin-induced NF-kB luciferase reporter, luminescence | inhibition, % at 4 µM | hit rate 0.53% among 330,000; in the data active means inhibition above about 50%
GalR3 antag = antagonists of human GalR3. O60755. HEK293 GalR3-CNG cAMP membrane potential fluorescence; galR3 body fused to GalR1 C-terminus. inhibition, % at 3 µM. hit rate 0.44% among 360,000;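 active means inhibition above the screen-wide average plus 3 SD, cut at about 13% in these data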;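 further: forskolin and galanin both at EC90 stimulate the cells; cAMP rise reported by CNG channel membrane potential dye signal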
Target sequence (O60755 1-299 limits assumed): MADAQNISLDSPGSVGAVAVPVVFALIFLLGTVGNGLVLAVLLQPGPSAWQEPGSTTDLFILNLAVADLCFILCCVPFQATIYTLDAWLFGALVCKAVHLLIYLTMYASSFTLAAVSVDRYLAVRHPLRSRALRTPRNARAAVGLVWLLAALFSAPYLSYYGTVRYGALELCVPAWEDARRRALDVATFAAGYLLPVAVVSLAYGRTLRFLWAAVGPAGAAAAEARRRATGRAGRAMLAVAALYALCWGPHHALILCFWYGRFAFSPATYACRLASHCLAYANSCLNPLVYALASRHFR
Jurkat NFkB conf = inhibitors of the PMA/ionomycin-induced NF-kB reporter in Jurkat cells, retest | inhibition, % at 4 µM | hit rate 27% among 2,700 | Jurkat NF-kB luciferase, 16 h | shares compounds with Jurkat NFkB inh | AID 435020;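 active means inhibition reaching about 45% at 4 µM in either replicate, limit read from the data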
Each line names hits and unclear results; the compound was inactive in the other large screens (follow-up assays come after a bar, where shown).

CC1(C)CC(NC(=O)c2ccc(Cl)c(S(=O)(=O)N(Cc3ccccc3)c3ccccc3)c2)CC(C)(C)N1	Jurkat NFkB inh 71 (no result: NR2E3 ag-1) | Jurkat NFkB conf inactive
O=C(Cn1c(=O)cnc2ccccc21)N1CCN(S(=O)(=O)c2cccc([N+](=O)[O-])c2)CC1	none
O=C(CC(Nc1ccccc1Cl)C(=O)OCC(=O)c1cccs1)c1ccccc1 (stereo not drawn)	none | Jurkat NFkB conf inactive
COc1ccc2cc(CN(CC3CCCO3)C(=S)Nc3ccccc3)c(=O)[nH]c2c1 (stereo not drawn)	none | Jurkat NFkB conf inactive
CCN1/C(=C/C=C/c2oc3ccc4ccccc4c3[n+]2CC)Oc2ccc3ccccc3c21	Jurkat NFkB inh 92.5 (no result: NR2E3 ag-1, GalR3 antag) | Jurkat NFkB conf inactive
COc1cccc(C(=O)Nc2ccc3c(c2)CCCN3C(=O)c2cccs2)c1OC	none
O=C(CN(Cc1ccccc1)C(=O)c1ccco1)NCc1ccc(F)cc1	none
CCN(CCCNC(=O)C1CCC(=O)N1Cc1ccc(C)cc1)c1cccc(C)c1 (stereo not drawn)	Jurkat NFkB inh 57.1 | Jurkat NFkB conf inactive
Brc1ccc2c(c1)CN1CCCC1=N2	Jurkat NFkB inh 73.5 | Jurkat NFkB conf inactive
COc1cc(-c2noc(C)c2/C=C/c2ccc(OC(C)=O)cc2)cc(OC)c1OC	Jurkat NFkB inh 67.5 | Jurkat NFkB conf 49.0
COc1ccccc1/C=N/N1C(=O)C(CC(=O)Nc2ccc([N+](=O)[O-])cc2OC)SC1=Nc1cccc(C)c1C (stereo not drawn)	Jurkat NFkB inh 68.8 (no result: NR2E3 ag-1) | Jurkat NFkB conf inactive
COc1ccc(-c2nnc(-c3ccc(N(C)C)cc3)o2)cc1	none
CN(C)c1cccc2c(S(=O)(=O)NCC3CCN(C(=O)C(=O)c4cc5ccccc5o4)CC3)cccc12	none (no result: 697 NFkB inh, JMJD2C inh, NR2E3 ag-1, NR2E3 ag-2, Jurkat NFkB inh)
O=C(NC(=S)Nc1cccnc1)c1cccs1	none
Clc1ccc(-c2nnc(-c3ccccc3Cl)o2)cc1	none | Jurkat NFkB conf inactive
CC(C)Oc1ccccc1C1CC(=O)Nc2cc3c(cc21)OCCO3 (stereo not drawn)	Jurkat NFkB inh 78.1 | Jurkat NFkB conf 50.7
Cc1ccc(Nc2nc3ccccc3nc2-n2nc(C)cc2C)cc1	none
Cc1ccc(C(C)C)cc1S(=O)(=O)Nc1cccnc1	none
COc1ccc2c(c1)N(C)/C(=C/c1cccc[n+]1C)S2	Jurkat NFkB inh 61.3 | Jurkat NFkB conf inactive
Nc1ccc(C(=O)N2CCN(S(=O)(=O)c3ccc4c(c3)OCCO4)CC2)cc1[N+](=O)[O-]	none
Nc1nonc1-n1nnc(C(=O)N/N=C/c2ccccc2F)c1CN1CCc2ccccc21	none
Cc1ccc(CN2CCCCC2C(=O)Nc2ccc(Oc3cccnc3)cc2)o1 (stereo not drawn)	Jurkat NFkB inh 68.7 | Jurkat NFkB conf inactive
O=C(O)CSc1ncnc2sc(-c3ccccc3)cc12	none
COc1ccccc1NC(=O)N1CCN(c2ccnc3cc(Cl)ccc23)CC1	none
O=C(Nc1ccc(Cl)cc1C(=O)NCc1cccnc1)c1ccc(Cl)cc1Cl	Jurkat NFkB inh 50.8 | Jurkat NFkB conf inactive
O=C1CC(c2cc(F)ccc2F)c2cc3c(cc2N1)CCC3 (stereo not drawn)	Jurkat NFkB inh 71.1 | Jurkat NFkB conf 51.7
Cc1ccc(NC(=S)N2CCC(c3ccccc3)C2)c(Cl)c1 (stereo not drawn)	none | Jurkat NFkB conf inactive
O=C(COc1ccc2cc(-c3ccccc3)c(=O)oc2c1)NCC1CCC(C(=O)O)CC1 (stereo not drawn)	none
O=C(N/N=C\c1cc(Br)ccc1O)c1ccc(S(=O)(=O)N2CCCCC2)cc1	Jurkat NFkB inh 53.6 | Jurkat NFkB conf inactive
Cc1cc(N2CCN(C)CC2)ccc1NC(=O)c1c2c(nc3ccccc13)CCN(Cc1ccccc1)C2	Jurkat NFkB inh 77 (no result: GalR3 antag) | Jurkat NFkB conf inactive
COc1ccc(Cl)cc1NC(=O)CN1C(=O)C(=O)N(C2CCCC2)C1=O	none (no result: 697 NFkB inh, JMJD2C inh, NR2E3 ag-2, Jurkat NFkB inh)
COc1ccccc1NC(CC(=O)c1ccccc1)C(=O)OCC(=O)c1ccc(Br)cc1 (stereo not drawn)	none | Jurkat NFkB conf inactive
CNc1ccccc1C(C)(C)c1cc(-c2cccc(OC)c2)no1	JMJD2C inh inconclusive, Jurkat NFkB inh 50.8 | Jurkat NFkB conf inactive
COC(=O)[C@]12CCCCC=C1N(CCC1=CCCCC1)C(=O)[C@H](CC(=O)NCCCCc1ccccc1)C2	none (no result: 697 NFkB inh, JMJD2C inh, NR2E3 ag-2, Jurkat NFkB inh)
COc1ccccc1NC(=O)C(NC(=O)OC(C)(C)C)C(C)OCc1ccccc1 (stereo not drawn)	none (no result: GalR3 antag)
Cc1ccccc1S(=O)(=O)NC(=O)C1(C)CCN1C(=O)CCc1ccc(Cl)cc1Cl (stereo not drawn)	none (no result: 697 NFkB inh, JMJD2C inh, NR2E3 ag-2, Jurkat NFkB inh)
COCC1CN(CCc2ccc(F)cc2)S(=O)(=O)c2c(F)cccc2O1 (stereo not drawn)	none (no result: 697 NFkB inh, JMJD2C inh, NR2E3 ag-1, NR2E3 ag-2, Jurkat NFkB inh)
CC(C)(C)c1ccc(/C=C/C(=O)Nc2nncs2)cc1	none | Jurkat NFkB conf inactive
COc1ccccc1CNC(=O)C1CC(c2cccc([N+](=O)[O-])c2)=NO1 (stereo not drawn)	Jurkat NFkB inh 54.8 | Jurkat NFkB conf inactive
COc1ccc(-c2nc(CS(=O)CC(=O)NCc3ccco3)c(C)o2)cc1 (stereo not drawn)	none (no result: GalR3 antag)
CC(=O)C1=NN(c2ccccc2)C(c2ccc3c(c2)OCO3)N1c1ccccc1 (stereo not drawn)	none
Cc1cc(Cl)ccc1C(=O)C1CCCN(C(=O)c2cncs2)C1 (stereo not drawn)	none
COc1cccc(CNC(=O)c2cc3c(C)nc4ccccc4c3o2)c1	none (no result: GalR3 antag)
COc1ccc(NS(=O)(=O)c2cc(NC(=O)c3ccc(=O)[nH]c3)ccc2N2CCCC2)cc1	Jurkat NFkB inh 62.8 | Jurkat NFkB conf inactive
COc1cnc(N(C)C)nc1Sc1ccc(Cl)cc1	none
O=C(Nc1ccccc1)c1ccc(S(=O)(=O)N2CCOCC2)cc1	none
COc1cc2c(cc1OC)C(c1cccc(Br)c1)CC(=O)N2 (stereo not drawn)	none (no result: NR2E3 ag-2)
Cc1nc(-c2ccc(S(=O)(=O)Nc3cccc(Cl)c3)cc2)co1	none
CCC(=NCCc1c(C)[nH]c2ccc(C)cc12)C1=C(O)CC(c2ccccc2)CC1=O (stereo not drawn)	Jurkat NFkB inh 63.9 | Jurkat NFkB conf inactive
Cn1c(C(=O)Nc2ccc3c(c2)OCO3)cc2sccc21	none | Jurkat NFkB conf inactive
CSc1ccccc1C(=O)N1CCc2ccc(NC(=O)c3ccccn3)cc2C1	none (no result: 697 NFkB inh, JMJD2C inh, NR2E3 ag-2, Jurkat NFkB inh)
O=C(OC1CCCCC1)c1ccc(NC(=O)C2CCCCC2)cc1	none
COc1ccc(C(=O)c2ccc(N(C)C)cc2)c(OC)c1	Jurkat NFkB inh 67.9 | Jurkat NFkB conf 47.0
Cc1cccc(-n2ncc3c2CCCC3NC(=O)C2CCOCC2)c1C (stereo not drawn)	none
COc1ccc(Cl)cc1C(=O)NNC(=O)CNC(=O)c1ccc(C)s1	none (no result: NR2E3 ag-2)
COc1ccc2nc(NN=C(C)c3ccccn3)cc(C)c2c1	none (no result: 697 NFkB inh, JMJD2C inh, NR2E3 ag-2, Jurkat NFkB inh)
CCCC[C@@H]1CC2=C(C(=O)OC(C)(C)O2)[C@@H](c2ccc(F)cc2)O1	none (no result: 697 NFkB inh, JMJD2C inh, NR2E3 ag-2, Jurkat NFkB inh)
